Experimental data from ChEMBL document CHEMBL1649516, “Pyrazolopyrimidinediones are selective agents for Helicobacter pylori that suppress growth through inhibition of glutamate racemase (MurI)” (2009).
In brackets after ≈: the same amount, converted by molar mass. Activity calls are given as the source filed them. No cut-off for these calls is given here.

How the values were obtained:
Staphylococcus aureus = assay: Antibacterial activity against Staphylococcus aureus by CLSI M100-S13 method; format: functional
How it was run: (§1)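 Broth MICs were run per CLSI guidelines. Compounds were dissolved in DMSO at 2% final concentration, and 2% DMSO alone served as the control.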

Helicobacter pylori [1] = assay: Antibacterial activity against HefC-deficient Helicobacter pylori ARHp80 by CLSI M100-S13 method; format: functional
How it was run: (§2)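 MICs for H. pylori, C. coli and C. jejuni were determined by a previously described susceptibility method. Compounds were in DMSO at 2% final, and 2% DMSO served as the control.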

Helicobacter pylori [2] = assay: Antibacterial activity against Helicobacter pylori ARHp80 by CLSI M100-S13 method; format: functional; how it was run: as §2
Moraxella catarrhalis = assay: Antibacterial activity against Moraxella catarrhalis ATCC 43617 by CLSI M100-S13 method; format: functional; how it was run: as §1
Escherichia coli = assay: Antibacterial activity against Escherichia coli by CLSI M100-S13 method; format: functional; how it was run: as §1
Haemophilus influenzae = assay: Antibacterial activity against Haemophilus influenzae ATCC 51907 by CLSI M100-S13 method; format: functional; how it was run: as §1
[3] = biological target: T1, Glutamate racemase (Helicobacter pylori (strain ATCC 700392 / 26695) (Campylobacterpylori)) (UniProt P56068); assay: Inhibition of MurI in flaA mutant Helicobacter pylori Hp80.2 overexpressing MurI gene assessed as microbial growth inhibition by CLSI M100-S13 method
T1 sequence (whole entry): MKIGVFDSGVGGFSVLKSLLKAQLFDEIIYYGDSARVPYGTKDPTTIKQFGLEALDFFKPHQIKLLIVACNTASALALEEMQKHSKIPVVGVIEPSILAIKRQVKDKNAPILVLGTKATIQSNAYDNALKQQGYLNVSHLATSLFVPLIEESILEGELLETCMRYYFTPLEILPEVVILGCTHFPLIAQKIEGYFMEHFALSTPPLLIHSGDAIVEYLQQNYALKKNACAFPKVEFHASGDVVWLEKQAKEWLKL
How it was run: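 MIC against H. pylori Hp80.2, a strain built in the wild-type ARHp80 background by replacing flaA with a murI expression construct (pSM116) so that flaA-promoter-driven MurI is overexpressed, confirmed by PCR, sequencing and Western blot. The comparison strain is isogenic Hp80.1, which carries the empty construct. Compounds were dissolved in DMSO, 2% final, with 2% DMSO as control.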

Enterococcus faecium = assay: Antibacterial activity against Enterococcus faecium ATCC 19434 by CLSI M100-S13 method; format: functional; how it was run: as §1
Helicobacter pylori [4] = assay: Antibacterial activity against Helicobacter pylori SS1 by CLSI M100-S13 method; format: functional; how it was run: as §2
Streptococcus pneumoniae = assay: Antibacterial activity against Streptococcus pneumoniae NCTC 7466 by CLSI M100-S13 method; format: functional; settings: NCTC7466; how it was run: as §1
[5] = tested on: Fusobacterium necrophorum; assay: Antibacterial activity against Fusobacterium necrophorum clinical isolate by CLSI M100-S13 method; format: functional
How it was run: (§3)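 Anaerobic MICs run by CLSI broth microdilution guidelines for Bacteroides fragilis. Compounds were dissolved in DMSO at 2% final in all wells, and 2% DMSO served as the solvent control.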

Bacteroides fragilis = assay: Antibacterial activity against Bacteroides fragilis ATCC 25285 by CLSI M11-S13 broth microdilution method; format: functional; how it was run: as §3
Fusobacterium mortiferum = assay: Antibacterial activity against Fusobacterium mortiferum clinical isolate by CLSI M100-S13 method; format: functional; how it was run: as §3
Clostridioides difficile = assay: Antibacterial activity against Clostridium difficile clinical isolate by CLSI M100-S13 method; format: functional; how it was run: as §3
Lactobacillus jensenii = assay: Antibacterial activity against Lactobacillus jensenii clinical isolate by CLSI M100-S13 method; format: functional
Campylobacter coli = assay: Antibacterial activity against Campylobacter coli ATCC 33559 by CLSI M100-S13 method; format: functional; how it was run: as §2
[6] = biological target: T1, Glutamate racemase (Helicobacter pylori (strain ATCC 700392 / 26695) (Campylobacterpylori)); assay: Inhibition of MurI in Helicobacter pylori assessed as morphological change at 2 times MIC by phase contrast microscopy
How it was run: (§4)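 H. pylori was grown at 37°C in brucella broth with 5% fetal calf serum under microaerophilic gas (5% O2, 10% CO2, 85% N2), then examined for cell shape by phase-contrast microscopy.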

Campylobacter jejuni = assay: Antibacterial activity against Campylobacter jejuni ATCC 33560 by CLSI M100-S13 method; format: functional; how it was run: as §2
[7] = tested on: Prevotella melaninogenica; assay: Antibacterial activity against Prevotella melaninogenica clinical isolate by CLSI M100-S13 method; format: functional; how it was run: as §3
[8] = tested on: Bacteroides thetaiotaomicron; assay: Antibacterial activity against Bacteroides thetaiotaomicron clinical isolate by CLSI M100-S13 method; format: functional; how it was run: as §3
Helicobacter pylori [9] = assay: Induction of morphological changes in Helicobacter pylori by phase contrast microscopy; format: functional, organism-based; how it was run: as §4

Row | SMILES | MIC (Staphylococcus aureus) [µg/mL] | MIC (Helicobacter pylori [1]) [µg/mL] | MIC (Helicobacter pylori [2]) [µg/mL] | MIC (Moraxella catarrhalis) [µg/mL] | MIC (Escherichia coli) [µg/mL] | MIC (Haemophilus influenzae) [µg/mL] | MIC [3] [µg/mL] | MIC (Enterococcus faecium) [µg/mL] | MIC (Helicobacter pylori [4]) [µg/mL] | MIC (Streptococcus pneumoniae) [µg/mL] | further results
1 | CC(C)Cn1c(=O)n(C)c(=O)c2c(-c3ccncc3)n(Cc3cccc4ccccc34)nc21 | > 64 | 1 (≈ 2.28 µM) | 4 (≈ 9.1 µM) | > 64 | > 64 | > 64 | 8 (≈ 18.2 µM) | > 64 | 4 (≈ 9.1 µM) | > 64 | 
2 | Cn1cc([S+](C)[O-])cc1-c1c2c(=O)n(C)c(=O)n(CC3CC3)c2nn1Cc1ccnc2ccc(Cl)cc12 (configuration not stated) | > 64 | 0.25 (≈ 0.466 µM) | 8 (≈ 14.9 µM) | > 64 | > 64 | > 64 | 16 (≈ 29.8 µM) | > 64 | 16 (≈ 29.8 µM) | > 64 | 
3 | C#CCn1c(=O)c2c(-c3cncn3C)n(Cc3ccnc4ccc(Cl)cc34)nc2n(CC2CC2)c1=O | > 64 | 0.25 (≈ 0.5 µM) | 1 (≈ 2 µM) |  | > 64 |  | 8 (≈ 16 µM) |  | 2 (≈ 4 µM) |  | 
4 | Cn1cc(C#N)cc1-c1c2c(=O)n(C)c(=O)n(CC3CC3)c2nn1Cc1ccnc2ccc(Cl)cc12 | > 64 | 0.25 (≈ 0.5 µM) | 0.5 (≈ 1 µM) |  | > 64 |  | 4 (≈ 8 µM) |  | 1 (≈ 2 µM) |  | MIC [5]: > 64 µg/mL; MIC (Bacteroides fragilis): > 64 µg/mL; MIC (Fusobacterium mortiferum): > 64 µg/mL; MIC (Clostridioides difficile): > 64 µg/mL; MIC (Lactobacillus jensenii): > 64 µg/mL; MIC (Campylobacter coli): > 64 µg/mL; Activity [6]: Non-toxic; MIC (Campylobacter jejuni): > 64 µg/mL; MIC [7]: > 64 µg/mL; MIC [8]: > 64 µg/mL
5 | C#CCn1c(=O)c2c(-c3cc(C#N)cn3C)n(Cc3cc(C#N)nc4ccc(Cl)cc34)nc2n(CC2CC2)c1=O | > 64 | 0.5 (≈ 0.911 µM) | 1 (≈ 1.82 µM) |  | > 64 |  | > 64 |  | 2 (≈ 3.64 µM) |  | 
6 | CONC(=O)c1cc(-c2c3c(=O)n(C)c(=O)n(CC4CC4)c3nn2Cc2c[nH]c3ccc(C)cc23)n(C)c1 | > 64 | 0.25 (≈ 0.485 µM) | 16 (≈ 31 µM) | > 32 | > 64 | > 32 |  | > 32 | 16 (≈ 31 µM) | > 32 | 
7 | CN(C)[C@@H]1C(O)=C(C(N)=O)C(=O)[C@@]2(O)C(O)=C3C(=O)c4c(O)cccc4[C@@](C)(O)[C@H]3C[C@@H]12 [TETRACYCLINE] |  | 0.015 (≈ 0.0338 µM) | 0.13 (≈ 0.293 µM) |  |  |  | 0.13 (≈ 0.293 µM) |  | 0.25 (≈ 0.563 µM) |  | Activity (Helicobacter pylori [9]): Active
